From article PMC10413622 (Nuclear medicine and biology, 2022)
Entries after “also recorded” stand apart in the source; their conditions may differ.

How the values were obtained:
[1] = In vitro human plasma stability of radiotracer; assay type: in vitro ADME; settings: 37 °C, HPLC
Method in brief: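 Formulated radiotracer (46 μCi) was mixed into human plasma, with aliquots held at 37 °C. Aliquots were quenched at 0, 5, 15, 30 and 60 min with ice-cold MeCN and centrifuged at 12,500g for 10 min. Supernatant went to radio-HPLC (C18, 70–95% MeCN with 0.1% TFA over 15 min). Controls of tracer without plasma were run at 0 and 60 min.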

[2] = Dynamic PET/CT imaging in mice; assay type: in vivo, mouse
Method in brief: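 Subjects were female C57BL/6 wild-type mice aged 3 months and one male P2Y12R total-KO mouse (C57BL/6 background, 11 months), under isoflurane (2–3.5% induction, 1–2.5% maintenance). Tracer was given by tail vein at 300 μCi, formulated in saline with 10% ethanol. Imaging was 60 min list-mode dynamic PET (4×15 s, 4×1 min, 11×5 min), OSEM-3D with scatter and attenuation correction, then CT. ROIs were applied to dynamic data to give TACs in %ID/g.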

[3] = mouse, in vivo, 1 h
[4] = Stability of radiotracer in formulation; assay type: physicochemical
[5] = MicroPET imaging in rhesus macaque; assay type: in vivo; settings: rhesus macaque n = 1, i.v. bolus, 60 min dynamic scan
Method in brief: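 One mature female rhesus monkey (9.36 kg) was anaesthetised with Telazol, intubated, and maintained on isoflurane, with a hind-limb venous catheter and head secured. Tracer 4.90 mCi was given as a bolus over 1 min. The brain was imaged for 60 min (5×1, 2×2.5, 2×5, 4×10 min frames), with attenuation and scatter correction and 3D MAP reconstruction. A whole-brain volumetric ROI drawn on the summed image gave the TAC.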

P2Y12R = settings: read-out: IC50 (affinity); cited from earlier work
Caco-2 cells = assay: Caco-2 permeability assay; assay type: in vitro ADME; settings: 10 μM, pH 7.4, 2 h
Method in brief: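 Caco-2 cells grown in DMEM under 5% CO₂, seeded at 5 × 10⁵/well on polycarbonate filter inserts and differentiated 21 ± 4 days. Test compound at 10 μM final in HBSS with 25 mM HEPES, pH 7.4, 37 °C, added donor side. A→B and B→A runs were done with and without elacridar. Receiver was sampled over 2 h and donor at 0 and 2 h, then analysed by LC-MS/MS. Papp = […]/(A × C₀,donor) × 10⁶.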

[6] = tested on: other purinergic receptors; settings: cited from earlier work
[7] = Microsome stability assay; assay type: in vitro ADME, mouse; settings: 1 μM test compound, NADPH, 37 °C
Method in brief: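 Mouse liver microsomes in 100 mM K₃PO₄ pH 7.4 with 10 mM MgCl₂ and 1 μM test compound were pre-incubated 10 min at 37 °C. Reactions were started with 1 mM NADPH. They were quenched at 0, 10, 20 and 40 min with stop solution in acetonitrile, centrifuged at 4000g for 20 min, diluted in 0.1% formic acid and quantified by LC-MS/MS.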

[8] = determined at pH 6.8; cited from earlier work
[9] = mice, i.v., 5 min post injection

intact tracer after incubation in human serum ([1]; 60 min incubation) [%] | CNS uptake in P2Y12R knockout mouse (PET) ([2]; P2Y12R total KO male mouse n = 1, 60 min dynamic scan) | brain uptake (PET) [2, 9] [%ID/g] | liver uptake (PET) [2, 9] [%ID/g] | brain peak uptake (PET) ([2]; naïve wild-type mice n = 3, i.v., 15 s post injection) [%ID/g] | ex vivo biodistribution, blood [3] | ex vivo biodistribution, brain [3] | ex vivo biodistribution, liver [3] [%ID/g] | intact tracer after incubation in formulation ([4]; 90 min in formulation (saline with 10% ethanol)) [%] | time stable in formulation and resistant to radiolysis ([4]; post end-of-synthesis) [min] | peak brain uptake (PET) [5] [SUV] | Caco-2 efflux ratio BA/AB (Caco-2 cells) | Caco-2 apparent permeability AB (Caco-2 cells; A→B) | half-life in mouse liver microsomes [7] [min] | SMILES | loss of parent / radio-metabolites in human plasma ([1]; 0-60 min incubation) | IC50 (P2Y12R) [µM] | selectivity for P2Y12R over other purinergic receptors [6] | logD [8]
> 99 | no CNS uptake | 0.55 ± 0.37 | 58.28 ± 18.75 | 3.46 ± 2.0 | 0.9% ± 0.40 %ID/g | 0.02% ± 0.01 %ID/g | 106 ± 29.70 | > 99 | > 90 | 0.37 |  |  |  | CCOC(=O)c1cc([11C]#N)c(N2CCC(C(=O)NS(=O)(=O)Cc3ccccc3)CC2)nc1C [[^11C]AZD1283] | no loss of parent or detection of radio-metabolites; also recorded: no loss of parent tracer or appearance of radio-metabolites |  |  | 
 |  |  |  |  |  |  |  |  |  |  | 5.3 | 4.48 | 37 | CCOC(=O)c1cc(C#N)c(N2CCC(C(=O)NS(=O)(=O)Cc3ccccc3)CC2)nc1C [AZD1283] |  | 0.011 | selective for P2Y12R over other purinergic receptors | 2.8
